According to ChEMBL document CHEMBL4396878, “Mechanisms of Specific versus Nonspecific Interactions of Aggregation-Prone Inhibitors and Attenuators” (J Med Chem, 2019):
The source made the active and inactive calls. No cut-off for these calls is given here.

Legend:
[1] = target: T1, Rap guanine nucleotide exchange factor 3 (Homo sapiens) (UniProt O95398); experiment: Binding affinity to human EPAC1 cAMP binding domain (149 to 318 residues) assessed as peak size at 50 to 200 uM using aggregate form of compound by dynamic light scattering analysis
T1 sequence (whole entry): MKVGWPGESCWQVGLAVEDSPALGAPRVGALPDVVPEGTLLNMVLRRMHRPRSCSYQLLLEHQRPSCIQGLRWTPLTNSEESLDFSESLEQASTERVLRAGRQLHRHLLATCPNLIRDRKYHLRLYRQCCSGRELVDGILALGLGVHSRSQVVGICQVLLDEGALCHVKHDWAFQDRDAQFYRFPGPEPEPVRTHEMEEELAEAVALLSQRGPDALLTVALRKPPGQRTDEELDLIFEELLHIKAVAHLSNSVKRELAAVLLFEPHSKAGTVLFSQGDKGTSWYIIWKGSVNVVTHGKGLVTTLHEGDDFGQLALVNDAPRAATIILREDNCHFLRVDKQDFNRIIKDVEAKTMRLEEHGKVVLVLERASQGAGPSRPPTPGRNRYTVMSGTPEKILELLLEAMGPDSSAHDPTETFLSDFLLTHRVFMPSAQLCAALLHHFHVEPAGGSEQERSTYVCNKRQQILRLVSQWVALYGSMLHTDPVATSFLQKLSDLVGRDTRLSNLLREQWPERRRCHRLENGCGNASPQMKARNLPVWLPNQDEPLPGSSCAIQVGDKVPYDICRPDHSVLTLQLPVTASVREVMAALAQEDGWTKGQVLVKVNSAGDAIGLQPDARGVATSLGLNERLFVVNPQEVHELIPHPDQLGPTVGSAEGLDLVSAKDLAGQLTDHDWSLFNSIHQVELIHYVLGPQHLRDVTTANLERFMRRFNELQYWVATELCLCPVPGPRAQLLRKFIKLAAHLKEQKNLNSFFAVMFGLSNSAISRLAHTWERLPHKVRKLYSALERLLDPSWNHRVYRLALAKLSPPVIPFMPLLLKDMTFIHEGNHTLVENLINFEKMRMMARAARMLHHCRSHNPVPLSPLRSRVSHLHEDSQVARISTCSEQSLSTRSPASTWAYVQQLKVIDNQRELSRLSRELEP
Summary of the method: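 Dynamic light scattering in NMR buffer, samples filtered through 0.22 μm and centrifuged 5 min at 13 500 rpm before measurement. Autocorrelation accumulated 150 s at a 173° scattering angle, in replicates of 3–5, with water viscosity used in analysis; intensity or volume size distributions reported.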

[2] = Binding affinity to Triton-X 100 assessed as change in chemical shift at 100 uM by 1H-NMR spectra analysis
[3] = target: Albumin (Homo sapiens, UniProt P02768); experiment: Binding affinity to human serum albumin assessed as inhibition of compound aggregation at 250 uM by surface plasmon resonance analysis
Summary of the method: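 SPR on a nonfunctionalized gold nanoparticle sensor; samples in NMR buffer with DMSO at 1.25%, injected at 33 μL/min alongside matched DMSO controls (with HSA where present, 25 μM), in duplicate. Surface regenerated only after HSA-containing injections.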

[4] = target: T1, Rap guanine nucleotide exchange factor 3 (Homo sapiens); experiment: Ratio of apparent Kd for binding affinity to human EPAC1 cAMP binding domain (149 to 318 residues) in presence of human serum albumin to apparent Kd for binding affinity to human EPAC1 cAMP binding domain (149 to 318 residues) in absence of human serum albumin

Albumin, sequence (P02768 whole entry): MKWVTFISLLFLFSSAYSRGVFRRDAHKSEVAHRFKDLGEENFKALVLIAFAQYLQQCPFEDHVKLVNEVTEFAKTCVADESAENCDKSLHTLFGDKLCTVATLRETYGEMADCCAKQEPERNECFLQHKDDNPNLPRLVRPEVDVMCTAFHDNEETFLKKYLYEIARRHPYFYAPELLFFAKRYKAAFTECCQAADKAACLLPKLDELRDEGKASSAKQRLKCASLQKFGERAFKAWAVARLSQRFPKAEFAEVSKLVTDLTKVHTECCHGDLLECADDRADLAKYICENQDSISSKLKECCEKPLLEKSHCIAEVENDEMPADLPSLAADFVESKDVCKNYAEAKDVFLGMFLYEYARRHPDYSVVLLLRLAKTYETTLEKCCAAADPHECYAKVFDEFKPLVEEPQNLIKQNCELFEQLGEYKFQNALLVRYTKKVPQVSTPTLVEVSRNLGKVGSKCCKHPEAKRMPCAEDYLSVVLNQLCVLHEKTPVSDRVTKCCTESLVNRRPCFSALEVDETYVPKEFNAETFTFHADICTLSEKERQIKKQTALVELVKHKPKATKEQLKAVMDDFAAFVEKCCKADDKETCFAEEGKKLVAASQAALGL

- Activity [1]: 250 nm
- Activity [2]: Active
- inhibition (INH) [3]: Active
- Activity [4]: inactive
Compound: CC(C)(C)c1cc(C(=O)/C(C#N)=N/Nc2cccc(Cl)c2)no1
